The term viability denotes a read-out of living cells in per cent, often relative to untreated cells. What is called inhibition is the change of the read-out against control, counted positive when it falls.

The source made the active and inactive calls. Unless noted, no stated cut-off is given here; in the data, active means inhibition above about 30%; inactive means the rest.

Assay [1] in a line: Her2 expression decrease, cell viability multiplex – SKBR3 breast tumor cells, AlphaScreen, ATP viability, primary screen (AID 461;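 active means Her2 level under about 52% in both replicate screens, with viability over 70% of control, limit read from the data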;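 on Her2 level: lower value means less Her2 protein in the cells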;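 on viability: percent of carrier control wells set as 100% viability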). To be noted: SKBR3 Her2 protein level, 18-24 h, measured here: SKBR3 viability, ATP luminescence, at 10 µM. On the technique in general: In Alpha technology, singlet oxygen from a donor bead excites a nearby acceptor bead.
The target of assay [2] is Receptor tyrosine-protein kinase erbB-2 (Homo sapiens) (UniProt P04626). Described as above. The conditions noted are these: 18-24 h, at 10 µM, stronger effect = lower value.
Chain of Receptor tyrosine-protein kinase erbB-2 (Homo sapiens) (P04626 whole entry, looked up): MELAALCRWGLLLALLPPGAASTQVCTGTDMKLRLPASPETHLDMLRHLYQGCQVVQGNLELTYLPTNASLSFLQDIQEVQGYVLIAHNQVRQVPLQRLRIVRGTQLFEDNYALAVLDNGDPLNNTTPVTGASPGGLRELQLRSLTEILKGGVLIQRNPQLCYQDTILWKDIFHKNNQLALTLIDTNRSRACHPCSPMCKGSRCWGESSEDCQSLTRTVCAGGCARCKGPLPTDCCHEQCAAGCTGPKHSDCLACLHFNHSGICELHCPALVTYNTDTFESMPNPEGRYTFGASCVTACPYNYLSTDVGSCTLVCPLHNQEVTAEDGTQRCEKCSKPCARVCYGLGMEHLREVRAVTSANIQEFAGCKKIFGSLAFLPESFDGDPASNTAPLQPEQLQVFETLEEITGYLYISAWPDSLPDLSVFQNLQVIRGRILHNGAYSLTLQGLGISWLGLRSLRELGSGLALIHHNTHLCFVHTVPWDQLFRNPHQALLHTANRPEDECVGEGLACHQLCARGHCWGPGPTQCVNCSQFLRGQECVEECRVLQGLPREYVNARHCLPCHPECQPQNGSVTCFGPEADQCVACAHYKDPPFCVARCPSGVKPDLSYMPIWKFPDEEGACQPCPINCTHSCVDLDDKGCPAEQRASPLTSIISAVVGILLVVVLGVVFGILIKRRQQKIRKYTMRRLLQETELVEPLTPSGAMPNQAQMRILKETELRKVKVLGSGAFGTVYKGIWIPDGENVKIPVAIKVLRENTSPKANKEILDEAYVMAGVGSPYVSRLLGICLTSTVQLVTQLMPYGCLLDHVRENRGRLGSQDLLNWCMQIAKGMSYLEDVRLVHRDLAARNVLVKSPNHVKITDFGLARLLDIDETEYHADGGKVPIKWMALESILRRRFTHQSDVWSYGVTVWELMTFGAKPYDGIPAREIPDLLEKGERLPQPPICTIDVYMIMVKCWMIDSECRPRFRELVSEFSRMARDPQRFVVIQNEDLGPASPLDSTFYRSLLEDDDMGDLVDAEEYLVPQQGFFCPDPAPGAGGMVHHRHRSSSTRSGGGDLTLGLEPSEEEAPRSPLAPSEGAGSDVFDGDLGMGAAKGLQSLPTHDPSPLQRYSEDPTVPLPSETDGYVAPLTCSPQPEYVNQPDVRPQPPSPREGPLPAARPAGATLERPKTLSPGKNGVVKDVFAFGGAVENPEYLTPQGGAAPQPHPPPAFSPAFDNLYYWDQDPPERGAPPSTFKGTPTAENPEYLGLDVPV
Assay [3] in a line: reduced viability of SK-BR-3 breast cancer cells – cell-based, 24 h, human, pilot screen (AID 572;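 active means viability at or below 10% of carrier control in both of two separate runs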;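 further: compound exposure lasted between 18 and 24 h rather than exactly 24 h; 100% = carrier-treated control wells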). To be noted: SK-BR-3 viability, CellTiter-Glo luminescence, at 10 µM, stronger effect = lower value. A general note: In ATP-based viability assays light output follows the ATP content of the culture.
A short description of assay [4]: HUVEC growth inhibition – cell-based, human, primary screen (AID 575;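 active means viability at or below 30% in both replicate assays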;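 further: 100% = median of untreated cell wells with 0.1% DMSO on each plate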). The conditions noted are these: HUVEC proliferation, CellTiter-Glo luminescence, 72 h; at 10 µM; stronger effect = lower value. Put shortly: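 Test system: primary human umbilical vein endothelial cells. Quantity: 1250 cells/well. Compound: single 10 µM dose, 0.1% DMSO, from 5x medium stock. Timing: 72 h treatment at 37 °C. Detection: ATP-based CellTiter-Glo luminescent read. Benchmarks: vehicle and MePR control wells. Format: 384-well plates coated with collagen.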

A short description of assay [5]: H69AR cell proliferation blockers – human, duplicate replicates, primary screen (AID 580;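 active means viability at or under a set limit in both replicates, limit being median viability minus 3 SD, cut at about 48% in these data, passing the limit was not always enough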;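 further: 100% = mean luminescence of untreated wells and 0% = no signal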). To be noted: H69AR lung tumor cells viability, ATP luminescence, 72 h; at 10 µM; stronger effect = lower value.
Assay [6] in a line: MRP1 drug-resistance reversers in H69AR cells – cell-based, doxorubicin co-treatment, pilot screen (AID 601;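 active means viability loss from added drug above about 55%, and viability with drug at most 40%, in both replicates, limit read from the data, passing the limit was not always enough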). To be noted: CellTiter-Glo, 72 h, at 10 µM; for differential viability (reversal): stronger effect = higher value.
Assay [7] is described as follows: yeast transport mutant growth inhibition pilot in 384-well plates, post-Golgi transport modulator project (AID 636; in the data active means inhibition above about 31%). The conditions noted are these: absorbance 615 nm, about 18 h, stronger effect = higher value.
Assay [8] can be described thus: growth suppression of yeast trafficking mutant, preliminary HTS, modulators of trafficking downstream of Golgi apparatus project, 1536-format plate, OD 615 nm (AID 637). To be noted: yeast transport mutant growth, absorbance 615 nm, 18 h; stronger effect = higher value.
The mark [9] stands for this setting: H69AR cells + 2 uM doxorubicin, measured here: viability with 2 uM doxorubicin, stronger effect = lower value.
The mark [10] stands for this setting: H69AR cells, compound alone cytotoxicity.

On to `O=C(CSc1nc2ccccc2o1)Nc1ccccc1`, for which the viability in assay [1] is 107%; in assay [3], 107% (inactive); in assay [4], 105% (inactive); in assay [5], 79% (inactive); in assay [6] (setting [9]), 90.4%; in assay [6] (setting [10]), 79%. The Her2 level in assay [2] is 124% (inactive). For the same compound, the differential viability (reversal) in assay [6] (H69AR cells + 2 uM doxorubicin) was -11.4% (inactive). The inhibition in assay [7] was -0.9% (inactive); in assay [8] it was -4.83% (inactive).

With `Cc1nnc2n(Cc3ccccc3)c(=O)c3c4c(sc3n12)COC(C(C)C)C4` (stereo not given), the viability in assay [1] was 124%; in assay [3] it was 124% (inactive); in assay [4], 82.5% (inactive); in assay [5], 76.2% (inactive); in assay [6] (setting [9]), 59.2%; in assay [6] (setting [10]) it was 76.2%. Besides, in assay [2], the Her2 level is 69% (inactive). The differential viability (reversal) in assay [6] (H69AR cells + 2 uM doxorubicin) is 17% (inactive). Moreover, the results for the inhibition in assay [7] and in assay [8] were -7.6% (inactive) and 11.9% (inactive), respectively.

Regarding `Cc1ccccc1NC(=O)CSc1nc(N)c(C#N)c(-c2cccs2)c1C#N`, the viability in assay [1] is 115%; in assay [3], 115% (inactive); in assay [4], 72.3% (inactive); in assay [5], 30.2% (active); in assay [6] (setting [9]), 27.1%; in assay [6] (setting [10]), 30.2%. Besides, the Her2 level in assay [2] is 77% (inactive). Also, in assay [6] (H69AR cells + 2 uM doxorubicin), the differential viability (reversal) was 3.09% (inactive). For the same compound, the inhibition in assay [7] was -9.32% (inactive); in assay [8], 6.83% (inactive).

As to `COc1cc(CC(=O)Nc2ncc(C)s2)cc(OC)c1OC`, the viability in assay [1] is 109%; in assay [3] it was 109% (inactive); in assay [4], 90.8% (inactive); in assay [5], 91.5% (inactive); in assay [6] (setting [9]), 88.8%; in assay [6] (setting [10]), 91.5%. Moreover, in assay [2], the Her2 level is 96% (inactive). Also, the differential viability (reversal) in assay [6] (H69AR cells + 2 uM doxorubicin) was 2.69% (inactive). Further, the inhibition in assay [7] is -3.2% (inactive); in assay [8], 5.74% (inactive).

As to `COc1ccc(-c2noc(COc3ccc4ccccc4c3Br)n2)cc1OC`, the viability in assay [1] was 129%; in assay [3], 129% (inactive); in assay [4] it was 112% (inactive); in assay [5], 80.8% (inactive); in assay [6] (setting [9]), 75.5%; in assay [6] (setting [10]), 80.8%. Further, the Her2 level in assay [2] is 104% (inactive). Moreover, in assay [6] (H69AR cells + 2 uM doxorubicin), the differential viability (reversal) is 5.36% (inactive). For the same compound, the inhibition in assay [7] is -4.21% (inactive); in assay [8], -3.23% (inactive).

For the compound `CN(c1ccccc1)S(=O)(=O)c1ccc(C(=O)OCC(=O)N2CCOCC2)cc1`, the viability was 106% in assay [1]; 106% (inactive) in assay [3]; 106% (inactive) in assay [4]; 111% (inactive) in assay [5]; 89.4% in assay [6] (setting [9]); 111% in assay [6] (setting [10]). Besides, in assay [2], the Her2 level is 85.5% (inactive). The differential viability (reversal) in assay [6] (H69AR cells + 2 uM doxorubicin) was 21.5% (inactive). For the same compound, the inhibition in assay [7] was -5.41% (inactive); in assay [8], 3.17% (inactive).

In the case of `Cc1nn(-c2ccc(F)cc2)c2sc(C(=O)O)cc12`, the viability in assay [1] was 99%; in assay [3], 99% (inactive); in assay [4], 72.9% (inactive); in assay [5] it was 89.8% (inactive); in assay [6] (setting [9]), 84.3%; in assay [6] (setting [10]), 89.8%. Also, the Her2 level in assay [2] is 103% (inactive). For the same compound, the differential viability (reversal) in assay [6] (H69AR cells + 2 uM doxorubicin) is 5.49% (inactive). The figures for the inhibition in assay [7] and in assay [8] were 0% (inactive) and 1.64% (inactive), respectively.

Take `Cn1c(=O)[nH]c(=O)c2[nH]c(CN3CCN(C(=O)c4ccco4)CC3)nc21`: the viability in assay [1] was 98.5%; in assay [3] it was 98.5% (inactive); in assay [4], 90.3% (inactive); in assay [5], 107% (inactive); in assay [6] (setting [9]) it was 92.9%; in assay [6] (setting [10]), 107%. Also, the Her2 level in assay [2] was 80% (inactive). Besides, the differential viability (reversal) in assay [6] (H69AR cells + 2 uM doxorubicin) was 13.8% (inactive). The results for the inhibition in assay [7] and in assay [8] were -1.58% (inactive) and 0.73% (inactive), respectively.

On to `O=C(OCC#CCSc1nc2ccccc2o1)c1ccco1`, for which the viability in assay [1] is 112%; in assay [3] it was 112% (inactive); in assay [4], 80.4% (inactive); in assay [5], 80.4% (inactive); in assay [6] (setting [9]), 82.2%; in assay [6] (setting [10]), 80.4%. The Her2 level in assay [2] is 84% (inactive). Moreover, the differential viability (reversal) in assay [6] (H69AR cells + 2 uM doxorubicin) is -1.78% (inactive). The inhibition in assay [7] is -6.67% (inactive); in assay [8] it was -7.7% (inactive).

For the compound `CC1=CC=CC2=NC(=O)CC(C)(C(=O)N(CC(=O)NC(C)C)C3CCCC3)N12` (stereo not given), the viability was 101% in assay [1]; 101% (inactive) in assay [3]; 96.5% (inactive) in assay [4]; 94% (inactive) in assay [5]; 100% in assay [6] (setting [9]); 94% in assay [6] (setting [10]). Besides, the Her2 level in assay [2] was 100% (inactive). Also, the differential viability (reversal) in assay [6] (H69AR cells + 2 uM doxorubicin) was -6.48% (inactive). The inhibition in assay [7] was -4% (inactive); in assay [8], 0.16% (inactive).

On to `COc1cccc(CN2CCN(C(=O)c3ccco3)CC2)c1OC`, for which the viability in assay [1] was 112%; in assay [3] it was 112% (inactive); in assay [4], 118% (inactive); in assay [5] it was 103% (inactive); in assay [6] (setting [9]) it was 96.5%; in assay [6] (setting [10]) it was 103%. In addition, in assay [2], the Her2 level is 90% (inactive). For the same compound, the differential viability (reversal) in assay [6] (H69AR cells + 2 uM doxorubicin) is 6.7% (inactive). The values for the inhibition in assay [7] and in assay [8] were -5.14% (inactive) and 0.95% (inactive), respectively.

As for `COc1ccc(S(=O)(=O)N2CCN(CC(=O)Nc3ccc(C)c(F)c3)CC2)cc1`, the viability is 89.5% in assay [1]; 89.5% (inactive) in assay [3]; 86.4% (inactive) in assay [4]; 25.5% (active) in assay [5]; 51.4% in assay [6] (setting [9]); 25.5% in assay [6] (setting [10]). Besides, the Her2 level in assay [2] is 93.5% (inactive). In addition, in assay [6] (H69AR cells + 2 uM doxorubicin), the differential viability (reversal) was -25.9% (inactive). Also, the inhibition in assay [7] is -5.2% (inactive); in assay [8], -1.94% (inactive).

Consider `COc1ccc(OC)c(C2=NOC(C(=O)NCCN3CCOCC3)C2)c1` (stereo not given), for which the viability in assay [1] is 107%; in assay [3], 107% (inactive); in assay [4], 102% (inactive); in assay [5], 90.6% (inactive); in assay [6] (setting [9]) it was 85.3%; in assay [6] (setting [10]), 90.6%. Besides, in assay [2], the Her2 level was 89.5% (inactive). The differential viability (reversal) in assay [6] (H69AR cells + 2 uM doxorubicin) is 5.3% (inactive). Besides, the inhibition in assay [7] is -1.18% (inactive); in assay [8] it was -3.27% (inactive).

Regarding `CCOc1cc(C(=O)N(C)c2ccccc2)cc(OCC)c1OCC`, the viability in assay [1] is 108%; in assay [3], 108% (inactive); in assay [4], 96.4% (inactive); in assay [5] it was 89.2% (inactive); in assay [6] (setting [9]), 90.7%; in assay [6] (setting [10]) it was 89.2%. The Her2 level in assay [2] was 131% (inactive). Further, in assay [6] (H69AR cells + 2 uM doxorubicin), the differential viability (reversal) was -1.49% (inactive). Further, the inhibition in assay [7] is -5.64% (inactive); in assay [8], -11.3% (inactive).

The record behind these values is PubChem BioAssay.
